Experiment [1] deals with VIM-2 E. coli growth with imipenem, OD600, 18 h. Nature of the experiment: growth inhibition synergy, VIM-2 E. coli plus imipenem – MIC 4-fold reduction, powder samples, late-stage follow-up (AID 624081). The procedure, abridged:
(§1)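 Material: VIM-2-transformed Escherichia coli, checkerboard broth microdilution with imipenem | Buffer or medium: Cation-adjusted MH broth | Probe or stimulus: Imipenem, two-fold series | Doses: Test compound in two-fold dilution series along plate rows | Timing: Aerobic incubation of at least 18 h at 37 °C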

Assay in experiment [2]: as above
The conditions noted are these: VIM-2 E. coli growth with imipenem, OD600, 18 h; measured here: max imipenem potentiation fold. The procedure, abridged:
as §1

Several values for one entry are separate records, joined by “and”; a condition that tells them apart may be missing. Identical values can stand only once. Activity calls are given as the source filed them.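 How the source made its calls: active means inhibitor concentration giving a fourfold drop in imipenem MIC is at most 10 µM; inactive means fourfold MIC drop needs more than 10 µM.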 Some results are limits rather than exact numbers.

One may read the MIC as the least concentration at which growth counts as inhibited. For `O=C1NC(=S)S/C1=C\c1c(Cl)cccc1Cl`, the MIC in experiment [1] was > 100 µM (inactive). The same measure, in the same setting: in the case of `COc1ccc(CNC(=O)CN2C(=O)/C(=C/c3c(Cl)cccc3Cl)SC2=S)cc1` it was > 100 µM (inactive); in that of `O=C(CN1C(=O)/C(=C/c2c(Cl)cccc2Cl)SC1=S)NC1CCCCC1`, > 100 µM (inactive).

With `CN1CCN(C(=O)CN2C(=O)/C(=C/c3c(Cl)cccc3Cl)SC2=S)CC1`, the MIC in experiment [1] is 12.5 µM (inactive). For the same compound, the fold potentiation in experiment [2] was 8. Taken in the same sequence, the figures for `CN1CCC(NC(=O)CN2C(=O)/C(=C/c3c(Cl)cccc3Cl)SC2=S)CC1` were 12.5 µM (inactive) and 8. Regarding `CN(C)CCNC(=O)CN1C(=O)/C(=C/c2ccccc2Cl)SC1=S`, the MIC in experiment [1] was > 100 µM (inactive).

Turning to `C=CCNC(=O)CN1C(=O)/C(=C/c2c(Cl)cccc2Cl)SC1=S`, the MIC in experiment [1] was > 100 µM (inactive). Still for that read-out and setting: to `CC(C)(C)NC(=O)CN1C(=O)/C(=C/c2c(Cl)cccc2Cl)SC1=S` belongs > 100 µM (inactive). `O=C(CN1C(=O)/C(=C/c2c(Cl)cccc2Cl)SC1=S)Nc1cccnc1`: the MIC in experiment [1] is 3.12 µM. Moreover, the fold potentiation in experiment [2] amounted to 8. With `O=C(CN1C(=O)/C(=C/c2c(Cl)cccc2Cl)SC1=S)Nc1ccccc1`, the MIC in experiment [1] is > 100 µM (inactive). For the compound `COC(=O)CN1C(=O)/C(=C/c2c(Cl)cccc2Cl)SC1=S`, in experiment [1], the MIC was 12.5 µM (inactive). Further, in experiment [2], the fold potentiation is 8. As to `O=C(CN1C(=O)/C(=C/c2c(Cl)cccc2Cl)SC1=S)Nc1ccccc1F`, the MIC in experiment [1] is > 100 µM (inactive). Same read-out and setting: to `O=C(CN1C(=O)/C(=C/c2c(Cl)cccc2Cl)SC1=S)Nc1ccc(Br)cn1` belongs > 100 µM (inactive). As for `CN1CCN(NC(=O)CN2C(=O)/C(=C/c3c(Cl)ccc(C(F)(F)F)c3Cl)SC2=S)CC1`, the MIC in experiment [1] was 0.781 µM. Besides, in experiment [2], the fold potentiation was 8. For `CN1CCN(NC(=O)CN2C(=O)/C(=C/c3c(Cl)cccc3Cl)SC2=S)CC1`, the MIC in experiment [1] was 6.25 µM and 12.5 µM (inactive). Moreover, the fold potentiation in experiment [2] stood at 8. As for `CCN(CC)OC(=O)CN1C(=O)/C(=C/c2c(Cl)cccc2Cl)SC1=S`, in experiment [1], the MIC is 6.2 µM. In addition, the fold potentiation in experiment [2] is 8. In the case of `CN(NC(=O)CN1C(=O)/C(=C/c2c(Cl)cccc2Cl)SC1=S)c1ccc(Cl)nn1`, in experiment [1], the MIC was > 100 µM (inactive).

As to `O=C(CN1C(=O)/C(=C/c2c(Cl)cccc2Cl)SC1=S)Nc1cc([N+](=O)[O-])ccc1O`, in experiment [1], the MIC was 3.12 µM. For the same compound, the fold potentiation in experiment [2] came to 8. On to `O=C(CN1C(=O)/C(=C/c2c(Cl)cccc2Cl)SC1=S)Nc1ccccn1`, for which the MIC in experiment [1] was > 100 µM (inactive). On to `Cc1cc(C)n(NC(=O)CN2C(=O)/C(=C/c3c(Cl)cccc3Cl)SC2=S)c(=O)c1`, for which the MIC in experiment [1] is 3.12 µM. Further, the fold potentiation in experiment [2] was determined as 8. For the compound `NC(=O)CN1C(=O)/C(=C/c2c(Cl)cccc2Cl)SC1=S`, the MIC in experiment [1] is 25 µM (inactive). On to `CC(C)N1CCN(NC(=O)CN2C(=O)/C(=C/c3c(Cl)cccc3Cl)SC2=S)CC1`, for which the MIC in experiment [1] was 12.5 µM (inactive). For the same compound, in experiment [2], the fold potentiation was found to be 16. As for `O=C(CN1C(=O)/C(=C/c2c(Cl)cccc2Cl)SC1=S)Nn1cnnc1`, in experiment [1], the MIC is > 100 µM (inactive). `CN1CCN(NC(=O)CN2C(=O)/C(=C/c3c(Cl)ccc(Cl)c3Cl)SC2=S)CC1`: the MIC in experiment [1] was 3.12 µM. For the same compound, in experiment [2], the fold potentiation came to 8.

As for `O=C(CN1C(=O)/C(=C/c2c(Cl)cccc2Cl)SC1=S)Nc1ccncc1`, the MIC in experiment [1] is 12.5 µM (inactive). In addition, in experiment [2], the fold potentiation amounted to 8. For `COC(=O)CNC(=O)CN1C(=O)/C(=C/c2c(Cl)cccc2Cl)SC1=S`, in experiment [1], the MIC is > 100 µM (inactive).

As to `CN1CCN(NC(=O)CN2C(=O)/C(=C/c3c(F)cccc3Cl)SC2=S)CC1`, in experiment [1], the MIC is 12.5 µM (inactive). Consider `O=C(O)CN1C(=O)/C(=C/c2c(F)cccc2C(F)(F)F)SC1=S`, for which the MIC in experiment [1] was 25 µM (inactive). The fold potentiation in experiment [2] was 8. On to `O=C(CN1C(=O)/C(=C/c2c(Cl)cccc2Cl)SC1=S)NCc1ccccc1Br`, for which, in experiment [1], the MIC is > 100 µM (inactive). Still for that read-out and setting: to `O=C(CN1C(=O)/C(=C/c2c(Cl)cccc2Cl)SC1=S)NC[C@H]1CCCO1` belongs > 100 µM (inactive). As to `O=C(CN1C(=O)/C(=C/c2c(Cl)cccc2Cl)SC1=S)NN1CCCCC1`, the MIC in experiment [1] is 6.2 µM. The fold potentiation in experiment [2] was 8.

On to `O=C(CN1C(=O)/C(=C/c2c(Cl)cccc2Cl)SC1=S)NCc1ccncc1`, for which the MIC in experiment [1] was 12.5 µM (inactive).

With `CN(NC(=O)CN1C(=O)/C(=C/c2c(Cl)cccc2Cl)SC1=S)c1ncc(C(F)(F)F)cc1Cl`, the MIC in experiment [1] is > 100 µM (inactive). As to `CN(C)CCNC(=O)CN1C(=O)/C(=C\c2ccccc2Cl)SC1=S`, in experiment [1], the MIC is > 100 µM (inactive).

In the case of `CC(C)(C)OC(=O)N1CCN(NC(=O)CN2C(=O)/C(=C/c3c(Cl)ccc(Cl)c3Cl)SC2=S)CC1`, the MIC in experiment [1] is 1.56 µM. On the same count and under the same terms, in the case of `CCOC(=O)c1c(NC(=O)CN2C(=O)/C(=C/c3c(Cl)cccc3Cl)SC2=S)sc2c1CCCC2` it was > 100 µM (inactive); in that of `O=C(CN1C(=O)/C(=C/c2c(Cl)ccc(Cl)c2Cl)SC1=S)NCc1ccccn1`, 3.12 µM. Take `C=CCONC(=O)CN1C(=O)/C(=C/c2c(Cl)cccc2Cl)SC1=S`: the MIC in experiment [1] was > 100 µM (inactive). The same measure, in the same setting: in the case of `O=C(CN1C(=O)/C(=C/c2ccccc2Cl)SC1=S)NCCc1cnc[nH]1` it was > 100 µM (inactive). With `O=C(O)CN1C(=O)/C(=C/c2c(Cl)cccc2Cl)SC1=S`, in experiment [1], the MIC is 3.12 µM. The fold potentiation in experiment [2] was 8. Consider `CN1CCN(C(=O)CN2C(=O)/C(=C/c3c(Cl)ccc(Cl)c3Cl)SC2=S)CC1`, for which, in experiment [1], the MIC was 6.25 µM. On to `O=C(CN1C(=O)/C(=C/c2c(Cl)ccc(Cl)c2Cl)SC1=S)NN1CCNCC1`, for which the MIC in experiment [1] is 12.5 µM (inactive).

With `CC(C)(C)OC(=O)N1CCN(NC(=O)CN2C(=O)/C(=C/c3c(Cl)cccc3Cl)SC2=S)CC1`, in experiment [1], the MIC is 6.2 µM. In experiment [2], the fold potentiation is 8. Regarding `Cc1c(N2C(=O)/C(=C/c3c(Cl)cccc3Cl)SC2=S)c(=O)n(-c2ccccc2)n1C`, the MIC in experiment [1] was 12.5 µM (inactive). The fold potentiation in experiment [2] amounted to 8. As to `O=C(CN1C(=O)/C(=C/c2ccccc2Cl)SC1=S)Nc1ccc(O)cc1`, the MIC in experiment [1] was > 100 µM (inactive).

Turning to `O=C(CN1C(=O)/C(=C/c2c(Cl)cccc2Cl)SC1=S)NOCc1ccccc1`, the MIC in experiment [1] was > 100 µM (inactive).

As for `CN1CCN(NC(=O)CN2C(=O)/C(=C/c3ccccc3Cl)SC2=S)CC1`, the MIC in experiment [1] was 50 µM (inactive). `O=C1/C(=C/c2c(Cl)cccc2Cl)SC(=S)N1Cc1ccncc1`: the MIC in experiment [1] was 12.5 µM (inactive). Further, the fold potentiation in experiment [2] was 8. On to `CN1CCN(NC(=O)CN2C(=O)/C(=C/c3ccccc3F)SC2=S)CC1`, for which the MIC in experiment [1] is > 100 µM (inactive).

On to `O=C(CN1C(=O)/C(=C/c2c(Cl)cccc2Cl)SC1=S)NN1CCNCC1`, for which, in experiment [1], the MIC is 3.12 µM. Moreover, the fold potentiation in experiment [2] came to 8.

In the case of `O=C(CN1C(=O)/C(=C/c2c(Cl)cccc2Cl)SC1=S)Nc1ccc(Cl)cn1`, the MIC in experiment [1] was > 100 µM (inactive). Turning to `O=C(CN1C(=O)/C(=C/c2c(Cl)cccc2Cl)SC1=S)NCc1ccccn1`, in experiment [1], the MIC was 6.2 µM. Also, the fold potentiation in experiment [2] was 8. On to `O=C(CN1C(=O)/C(=C/c2c(Cl)cccc2Cl)SC1=S)NCCc1c[nH]c2ccccc12`, for which, in experiment [1], the MIC was > 100 µM (inactive). Regarding `CN1CCN(NC(=O)CN2C(=O)/C(=C/c3c(F)cccc3C(F)(F)F)SC2=S)CC1`, in experiment [1], the MIC was 25 µM (inactive). Moreover, in experiment [2], the fold potentiation was 8. As for `Cc1cc(NC(=O)CN2C(=O)/C(=C/c3c(Cl)cccc3Cl)SC2=S)no1`, the MIC in experiment [1] is > 100 µM (inactive). As to `CN1CCN(NC(=O)CN2C(=O)/C(=C/c3c(C(F)(F)F)ccc(Cl)c3Cl)SC2=S)CC1`, the MIC in experiment [1] was 1.56 µM. In addition, the fold potentiation in experiment [2] was found to be 8.

As to `O=C(CN1C(=O)/C(=C/c2c(Cl)cccc2Cl)SC1=S)NC[C@@H]1CCCO1`, in experiment [1], the MIC was > 100 µM (inactive). Regarding `O=C(CN1C(=O)/C(=C/c2c(Cl)cccc2Cl)SC1=S)Nc1ccc(I)cn1`, the MIC in experiment [1] is > 100 µM (inactive).

(Values after PubChem BioAssay AID624081 (The Scripps Research Institute Molecular Screening Center, 2012).)
